ChEMBL document CHEMBL3286310, “Synthesis and biological evaluation of novel N-aryl maleimide derivatives clubbed with α-hydroxyphosphonates” (2014)
Converted amounts (≈) assume the structure as drawn.

Columns and labels:
Assay type in all cases: functional
Bacillus subtilis [1] = test: Antimicrobial activity against Bacillus subtilis NCIM 2250 after 24 hrs by NCCLS M7-A5 method; details: NCIM 2250, 24 h
Procedure, shortened: (§1)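 MIC by agar dilution on Mueller-Hinton agar plates, following NCCLS M7-A5. MIC was taken as the lowest concentration with no visible growth after 24 h incubation at 37 °C.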

Bacillus subtilis [2] = test: Antimicrobial activity against Bacillus subtilis NCIM 2250 at 100 ug/disc after 24 hrs by agar cup plate method; details: NCIM 2250, 24 h, read-out: DIZ
Procedure, shortened: (§2)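 Agar cup plate diffusion with bacterial inocula reseeded in Mueller-Hinton broth for 24 h at 37 °C. Compounds diluted in DMF, with DMF alone as control and streptomycin as standard. Inhibition-zone diameter read by caliper, each zone measured three times and averaged.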

Aspergillus clavatus [3] = test: Antimicrobial activity against Aspergillus clavatus MTCC 1323 at 100 ug/disc after 48 hrs by agar cup plate method; details: MTCC 1323, 48 h, read-out: DIZ
Procedure, shortened: (§3)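 Agar cup plate diffusion with fungal inocula reseeded in Czapek Dox broth for 48 h at 25 °C. Compounds diluted in DMF, with DMF alone as control and griseofulvin as standard. Inhibition-zone diameter read by caliper, each zone measured three times and averaged.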

Candida tropicalis [4] = test: Antimicrobial activity against Candida tropicalis MTCC 184 after 24 hrs by NCCLS M7-A5 method; details: MTCC 184, 24 h; procedure, shortened: as §1
Candida tropicalis [5] = test: Antimicrobial activity against Candida tropicalis MTCC 184 at 100 ug/disc after 48 hrs by agar cup plate method; details: MTCC 184, 48 h, read-out: DIZ; procedure, shortened: as §3
Aspergillus clavatus [6] = test: Antimicrobial activity against Aspergillus clavatus MTCC 1323 after 24 hrs by NCCLS M7-A5 method; details: MTCC 1323, 24 h; procedure, shortened: as §1
Escherichia coli [7] = test: Antimicrobial activity against Escherichia coli ATCC 25922 after 24 hrs by NCCLS M7-A5 method; details: ATCC 25922, 24 h; procedure, shortened: as §1
Escherichia coli [8] = test: Antimicrobial activity against Escherichia coli ATCC 25922 at 100 ug/disc after 24 hrs by agar cup plate method; details: ATCC 25922, 24 h, read-out: DIZ; procedure, shortened: as §2
Aspergillus niger [9] = test: Antimicrobial activity against Aspergillus niger MCIM 545 after 24 hrs by NCCLS M7-A5 method; details: MCIM 545, 24 h; procedure, shortened: as §1
Candida albicans [10] = test: Antimicrobial activity against Candida albicans MTCC 277 after 24 hrs by NCCLS M7-A5 method; details: MTCC 277, 24 h; procedure, shortened: as §1
Candida albicans [11] = test: Antimicrobial activity against Candida albicans MTCC 277 at 100 ug/disc after 48 hrs by agar cup plate method; details: MTCC 277, 48 h, read-out: DIZ; procedure, shortened: as §3
Aspergillus niger [12] = test: Antimicrobial activity against Aspergillus niger MCIM 545 at 100 ug/disc after 48 hrs by agar cup plate method; details: MCIM 545, 48 h, read-out: DIZ; procedure, shortened: as §3

With `CCOP(=O)(OCC)C(O)C1=C(N(C)C)C(=O)N(c2ccccc2)C1=O` (stereo unspecified) the MIC (Bacillus subtilis [1]) was 25 µg/mL (≈ 65.4 µM), the zone of inhibition at 100 µg/disc (Bacillus subtilis [2]) was 13.4 mm and the zone of inhibition at 100 µg/disc (Aspergillus clavatus [3]) was 16.3 mm. For the same molecule, the MIC (Candida tropicalis [4]) was 20 µg/mL (≈ 52.3 µM), the zone of inhibition at 100 µg/disc (Candida tropicalis [5]) was 16.1 mm and the MIC (Aspergillus clavatus [6]) was 20 µg/mL (≈ 52.3 µM). It also gave an MIC (Escherichia coli [7]) of 20 µg/mL (≈ 52.3 µM) and a zone of inhibition at 100 µg/disc (Escherichia coli [8]) of 13.2 mm.

Molecule `CCOP(=O)(OCC)C(O)C1=C(N(C)C)C(=O)N(c2ccc(Br)cc2)C1=O` (stereo unspecified) has an MIC (Bacillus subtilis [1]) of 20 µg/mL (≈ 43.4 µM), a zone of inhibition at 100 µg/disc (Bacillus subtilis [2]) of 15.1 mm and a zone of inhibition at 100 µg/disc (Aspergillus clavatus [3]) of 16.4 mm. The MIC (Candida tropicalis [4]) was 15 µg/mL (≈ 32.5 µM), the MIC (Aspergillus niger [9]) was 20 µg/mL (≈ 43.4 µM) and the zone of inhibition at 100 µg/disc (Candida tropicalis [5]) was 16.8 mm. The MIC (Aspergillus clavatus [6]) was 20 µg/mL (≈ 43.4 µM), the MIC (Escherichia coli [7]) was 25 µg/mL (≈ 54.2 µM) and the MIC (Candida albicans [10]) was 25 µg/mL (≈ 54.2 µM). For the same molecule, the zone of inhibition at 100 µg/disc (Candida albicans [11]) was 13.8 mm, the zone of inhibition at 100 µg/disc (Escherichia coli [8]) was 13.1 mm and the zone of inhibition at 100 µg/disc (Aspergillus niger [12]) was 15.5 mm.

Work on `CCOP(=O)(OCC)C(O)C1=C(N(C)C)C(=O)N(c2ccc(F)cc2)C1=O` (stereo unspecified) yielded an MIC (Bacillus subtilis [1]) of 10 µg/mL (≈ 25 µM), a zone of inhibition at 100 µg/disc (Bacillus subtilis [2]) of 15.6 mm and a zone of inhibition at 100 µg/disc (Aspergillus clavatus [3]) of 17.3 mm. For the same molecule, the MIC (Candida tropicalis [4]) was 15 µg/mL (≈ 37.5 µM), the MIC (Aspergillus niger [9]) was 15 µg/mL (≈ 37.5 µM) and the zone of inhibition at 100 µg/disc (Candida tropicalis [5]) was 16.7 mm. The MIC (Aspergillus clavatus [6]) was 10 µg/mL (≈ 25 µM), the MIC (Escherichia coli [7]) was 10 µg/mL (≈ 25 µM) and the MIC (Candida albicans [10]) was 15 µg/mL (≈ 37.5 µM). The zone of inhibition at 100 µg/disc (Candida albicans [11]) was 16.5 mm, the zone of inhibition at 100 µg/disc (Escherichia coli [8]) was 15.8 mm and the zone of inhibition at 100 µg/disc (Aspergillus niger [12]) was 16.4 mm.

In the case of `CCOP(=O)(OCC)C(O)C1=C(N(C)C)C(=O)N(c2cccc(C(F)(F)F)c2)C1=O` (stereo unspecified), the MIC (Bacillus subtilis [1]) is reported as 15 µg/mL (≈ 33.3 µM), the zone of inhibition at 100 µg/disc (Bacillus subtilis [2]) is reported as 15.4 mm and the zone of inhibition at 100 µg/disc (Aspergillus clavatus [3]) is reported as 17.4 mm. The MIC (Candida tropicalis [4]) was 10 µg/mL (≈ 22.2 µM), the MIC (Aspergillus niger [9]) was 15 µg/mL (≈ 33.3 µM) and the zone of inhibition at 100 µg/disc (Candida tropicalis [5]) was 17.2 mm. The MIC (Aspergillus clavatus [6]) was 10 µg/mL (≈ 22.2 µM), the MIC (Escherichia coli [7]) was 10 µg/mL (≈ 22.2 µM) and the MIC (Candida albicans [10]) was 20 µg/mL (≈ 44.4 µM). It also gave a zone of inhibition at 100 µg/disc (Candida albicans [11]) of 15.2 mm, a zone of inhibition at 100 µg/disc (Escherichia coli [8]) of 15.7 mm and a zone of inhibition at 100 µg/disc (Aspergillus niger [12]) of 16.6 mm.

`CCOP(=O)(OCC)C(O)C1=C(N(C)C)C(=O)N(c2ccc(Cl)cc2)C1=O` (stereo unspecified) showed an MIC (Candida tropicalis [4]) of 25 µg/mL (≈ 60 µM), an MIC (Aspergillus niger [9]) of 20 µg/mL (≈ 48 µM) and a zone of inhibition at 100 µg/disc (Candida tropicalis [5]) of 15.9 mm. It also gave an MIC (Escherichia coli [7]) of 25 µg/mL (≈ 60 µM), a zone of inhibition at 100 µg/disc (Escherichia coli [8]) of 13.4 mm and a zone of inhibition at 100 µg/disc (Aspergillus niger [12]) of 15.8 mm.

Molecule `CCOP(=O)(OCC)C(O)C1=C(N(C)C)C(=O)N(c2cccc(Cl)c2)C1=O` (stereo unspecified) has an MIC (Bacillus subtilis [1]) of 10 µg/mL (≈ 24 µM), a zone of inhibition at 100 µg/disc (Bacillus subtilis [2]) of 15.8 mm and a zone of inhibition at 100 µg/disc (Aspergillus clavatus [3]) of 16.2 mm. It also gave an MIC (Candida tropicalis [4]) of 10 µg/mL (≈ 24 µM), an MIC (Aspergillus niger [9]) of 25 µg/mL (≈ 60 µM) and a zone of inhibition at 100 µg/disc (Candida tropicalis [5]) of 17.1 mm. The MIC (Aspergillus clavatus [6]) was 20 µg/mL (≈ 48 µM), the MIC (Escherichia coli [7]) was 20 µg/mL (≈ 48 µM) and the MIC (Candida albicans [10]) was 10 µg/mL (≈ 24 µM). For the same molecule, the zone of inhibition at 100 µg/disc (Candida albicans [11]) was 16.6 mm, the zone of inhibition at 100 µg/disc (Escherichia coli [8]) was 13.5 mm and the zone of inhibition at 100 µg/disc (Aspergillus niger [12]) was 13.6 mm.

`CCOP(=O)(OCC)C(O)C1=C(N(C)C)C(=O)N(c2ccccc2Cl)C1=O` (stereo unspecified) was tested, and the MIC (Bacillus subtilis [1]) was 20 µg/mL (≈ 48 µM), the zone of inhibition at 100 µg/disc (Bacillus subtilis [2]) was 13.6 mm and the zone of inhibition at 100 µg/disc (Aspergillus clavatus [3]) was 16.8 mm. It also gave an MIC (Candida tropicalis [4]) of 20 µg/mL (≈ 48 µM), an MIC (Aspergillus niger [9]) of 15 µg/mL (≈ 36 µM) and a zone of inhibition at 100 µg/disc (Candida tropicalis [5]) of 16.2 mm. For the same molecule, the MIC (Aspergillus clavatus [6]) was 15 µg/mL (≈ 36 µM), the MIC (Escherichia coli [7]) was 15 µg/mL (≈ 36 µM) and the MIC (Candida albicans [10]) was 20 µg/mL (≈ 48 µM). The zone of inhibition at 100 µg/disc (Candida albicans [11]) was 15.1 mm, the zone of inhibition at 100 µg/disc (Escherichia coli [8]) was 15.4 mm and the zone of inhibition at 100 µg/disc (Aspergillus niger [12]) was 16.6 mm.

With `COC1=CC(=O)C[C@@H](C)[C@]12Oc1c(Cl)c(OC)cc(OC)c1C2=O` [GRISEOFULVIN] the zone of inhibition at 100 µg/disc (Aspergillus clavatus [3]) was 17.6 mm, the MIC (Candida tropicalis [4]) was 5 µg/mL (≈ 14.2 µM) and the MIC (Aspergillus niger [9]) was 5 µg/mL (≈ 14.2 µM). The zone of inhibition at 100 µg/disc (Candida tropicalis [5]) was 17.3 mm, the MIC (Aspergillus clavatus [6]) was 5 µg/mL (≈ 14.2 µM) and the MIC (Candida albicans [10]) was 5 µg/mL (≈ 14.2 µM). For the same molecule, the zone of inhibition at 100 µg/disc (Candida albicans [11]) was 16.8 mm and the zone of inhibition at 100 µg/disc (Aspergillus niger [12]) was 16.9 mm.

Work on `CN[C@@H]1[C@H](O[C@H]2[C@H](O[C@H]3[C@H](O)[C@@H](O)[C@H](N=C(N)N)[C@@H](O)[C@@H]3N=C(N)N)O[C@@H](C)[C@]2(O)C=O)O[C@@H](CO)[C@H](O)[C@H]1O` [STREPTOMYCIN] yielded an MIC (Bacillus subtilis [1]) of 5 µg/mL (≈ 8.6 µM), a zone of inhibition at 100 µg/disc (Bacillus subtilis [2]) of 16.2 mm and an MIC (Escherichia coli [7]) of 5 µg/mL (≈ 8.6 µM). It also gave a zone of inhibition at 100 µg/disc (Escherichia coli [8]) of 16.4 mm.
